# Source: PubChem
# HTRA1 inh: inhibitors of human serine peptidase HTRA1; recombinant HTRA1, FP-rhodamine activity-based probe, fluorescence polarization; 340,000 compounds, 0.5% hits; inhibition, % at 5.96 µM; AID 504803; Q92743; in the data active = inhibition above about 36%;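 also: 0% = enzyme with DMSO and 100% = wells lacking enzyme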
# Target sequence (Q92743 whole entry, looked up): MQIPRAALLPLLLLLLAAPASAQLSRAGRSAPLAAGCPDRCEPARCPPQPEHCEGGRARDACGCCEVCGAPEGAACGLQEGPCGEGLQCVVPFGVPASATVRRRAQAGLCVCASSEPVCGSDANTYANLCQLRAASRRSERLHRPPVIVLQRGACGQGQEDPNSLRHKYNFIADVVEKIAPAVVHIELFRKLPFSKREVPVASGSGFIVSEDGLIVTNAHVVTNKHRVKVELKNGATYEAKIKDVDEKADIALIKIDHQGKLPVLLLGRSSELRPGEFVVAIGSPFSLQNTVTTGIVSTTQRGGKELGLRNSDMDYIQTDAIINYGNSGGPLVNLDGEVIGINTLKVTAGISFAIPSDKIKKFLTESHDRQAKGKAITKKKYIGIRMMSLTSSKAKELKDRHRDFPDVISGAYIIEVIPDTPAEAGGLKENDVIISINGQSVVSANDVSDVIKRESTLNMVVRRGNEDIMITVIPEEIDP
# SIAE inh: blocks human sialic acid acetylesterase; 370,000 compounds, 0.69% hits; SIAE FP-Rh probe binding, fluorescence polarization; AID 1053197; inhibition, % at 9.66 µM;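 active = inhibition above a cutoff: mean of compounds within the control limits plus 3 SD of those, cut at about 17% in these data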;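 also: 0% = plate median of compound wells and 100% = probe without SIAE protein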
# PRMT1 inh: blocks human protein arginine methyltransferase 1. Q99873. recombinant PRMT1, activity-based probe fluorescence polarization. inhibition, % at 2.79 µM. 370,000 compounds, 1.3% hits. AID 652257;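 active = inhibition above about 21% made by adding two undisclosed values, limit read from the data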
# mABHD4 FP: ABHD4 (mouse) inhibition, primary FP screen. Q8VD66. purified mABHD4, FP-Rh probe fluorescence polarization. inhibition, % at 8.92 µM. 370,000 compounds, 0.54% hits. AID 720543;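 active = inhibition exceeding the mean over every tested compound plus 3 SD, cut at about 30% in these data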;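 also: 0% = plate median of compound wells and 100% = S159A mutant with DMSO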
#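 System: mouse ABHD4 enzyme, wild type / Medium: HEPES pH 7.0, NaCl, Pluronic buffer / Reagent: FP-Rh activity-based fluorescent probe / Control set: S159A mutant high control, sample median low control / Detection: fluorescence polarization with parallel and perpendicular emission, 525/598 nm / Schedule: 45 min + 60 min at 25 °C / Compound dosing: 8.92 µM, single dose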
# TCR-CD3 inh: human TCR-CD3 binding inhibition | TAMRA-labeled TCR probe fluorescence, biochemical | inhibition, % at 9.4 µM | 360,000 compounds, 0.37% hits; in the data active = inhibition above about 19%;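 also: recombinant mutant TCR 2C K166C tagged with TAMRA read by polarization; 0% = receptor in buffer alone and 100% = receptor with positive control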
# HTRA1 conf: confirmation of human HTRA1 inhibitors. shares compounds with HTRA1 inh. inhibition, % at 5.96 µM. 1,600 compounds, 66% hits. recombinant HTRA1, FP-rhodamine activity-based probe, fluorescence polarization;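 active = mean inhibition over three repeats above a set limit taken from the earlier primary screen, cut at about 37% in these data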;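 also: 0% = HTRA1 with DMSO and 100% = wells lacking HTRA1; inhibitors block probe binding so polarization drops and inhibition rises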
# Numbers without * were called inactive; x = no result given. Rows were chosen to be rich in hits. Some 2.6% of all compounds tested hit in one or more screens of this group.
SMILES,HTRA1 inh,SIAE inh,PRMT1 inh,mABHD4 FP,TCR-CD3 inh,others
CCOc1cccc(OCC)c2c(C)[n+](CC3CCCO3)c(C)c1-2 (stereo unspecified),49.9*,x,x,x,x,
CC(C)C[C@H]1C(=O)N2CCCC2[C@]2(O)O[C@](NC(=O)[C@@H]3C=C4c5cccc6[nH]cc(c56)CC4N(C)C3)(C(C)C)C(=O)N12 (stereo partly specified),45.2*,x,x,x,x,
O=C1NC(=O)N(Cc2ccccc2)C(=O)/C1=C/C=C/c1ccco1,8.1,-9.5,23.4*,-3.7,-13.1,
C[CH2][Hg][S]c1ccccc1C(=O)O,-2.0,8.8,83.7*,26.8,-0.7,
COC(=O)C1=C(c2ccc3ccccc3c2)C[C@@H]2CC[C@H]1N2C(=O)N1CCC(C)CC1,-22.1,x,x,x,x,
c1cncc(-c2ccc3n2Cc2cnnn2-c2ccccc2-3)c1,x,-1.8,2.2,4.5,x,
COC(=O)C1C(OC(=O)c2ccccc2)CC2CCC1[N+]2(C)C (stereo unspecified),x,1.7,-0.4,-0.8,-2.1,
COc1ccc(-n2c(/C=C/c3ccc(O)c(OC)c3)nc3ccccc3c2=O)cc1,-7.5,8.2,-1.9,1.3,-4.5,
O=C(NCNC(=O)NC1C(=O)NC(=O)N1CO)NC1C(=O)NC(=O)N1CO (stereo unspecified),-0.5,-0.9,-0.3,-2.1,5.1,
CCCC(C)CC1(CCO)C(=O)NC(=S)NC1=O (stereo unspecified),-7.5,3.7,1.7,1.1,1.3,
Oc1ccccc1/C=N/NP(=S)(c1ccccc1)c1ccccc1,-31.1,-14.6,11.4,-36.4,-4.5,
Cc1ccc(CC2C(=O)N(C)C(=O)N(C)C2=O)s1,9.7,2.7,21.2*,-2.0,6.7,
Cc1ccc(-n2nc(C)c3c2NC(=O)CSC3c2ccc3c(c2)OCO3)cc1 (stereo unspecified),26.0,5.1,12.1,3.8,-0.8,
Cc1cc(C)cc(OCCOc2cccc(C=C3C(=O)NC(=O)NC3=O)c2)c1,-46.5,-3.4,5.6,-3.3,3.5,
CN1C(=O)C(=Cc2ccccc2OCc2ccccc2Cl)C(=O)N(C)C1=O,-26.5,-1.9,22.7*,-8.3,1.9,
CC(C)COC(=O)c1ccccc1C(=O)OCC(C)C,-7.3,-4.9,0.5,6.7,6.2,
O=c1[nH]c(=O)n(Cc2ccco2)c(O)c1C=NCc1ccc2c(c1)OCO2,7.2,-0.6,23.2*,-4.5,0.1,
O=C1NC(=O)N(c2ccccc2F)C(=O)/C1=C/c1ccc(Sc2nc3ccccc3[nH]2)o1,-58.8,-473.4,25.0*,-346.4,-141.7,
CN1C[C@H](CO)C=C2c3cccc4[nH]cc(c34)C[C@H]21,16.3,14.4,22.8*,22.1,4.4,
CCCCn1c(O)c(C=NCc2ccc3c(c2)OCO3)c(=O)[nH]c1=O,-4.2,-5.5,2.8,-3.4,0.1,
CCC1(C2=NCCN2)Cc2ccccc2O1 (stereo unspecified),0.1,-3.3,-2.2,-11.7,12.2,
COC(=O)C1=C(c2ccccc2OCc2ccccc2)C[C@@H]2CC[C@H]1N2C(=O)NCc1ccc([N+](=O)[O-])cc1,-35.7,-6.5,-0.9,-4.6,0.8,
CC(C)[C@H]1C(=O)N2CCC[C@H]2[C@]2(O)O[C@](NC(=O)[C@@H]3C=C4c5cccc6[nH]cc(c56)C[C@H]4N(C)C3)(C(C)C)C(=O)N12,33.4,x,x,x,x,
Cc1ccc(NC(=O)CSc2nnc([C@@H](N)Cc3c[nH]c4ccccc34)o2)c(C)c1,-5.7,10.9,7.7,10.4,1.8,
COc1ccccc1CCNCc1cc2c(cc1[N+](=O)[O-])OCO2,42.2*,6.8,-2.5,14.0,3.8,HTRA1 conf=10.1
SMILES,HTRA1 inh,SIAE inh,PRMT1 inh,mABHD4 FP,TCR-CD3 inh,others
C[n+]1c(-c2ccccc2)sc2ccccc21,-4.4,-7.3,34.8*,4.2,7.3,
COc1ccc(CCNCC2CCCO2)cc1 (stereo unspecified),-3.3,2.1,2.3,6.5,12.0,
CC[C@H](C)/C=C(C)/C=C/C1=CC2=C(Cl)C(=O)[C@](C)(OC(C)=O)C(=O)C2=CO1,70.4*,x,x,x,x,
CCc1ccccc1NC(=O)CSc1nnc([C@@H](N)Cc2c[nH]c3ccccc23)o1,-7.3,5.6,23.9*,-2.4,9.3,
COc1ccc(C2SCC(=O)Nc3c2c(C)nn3-c2ccccc2)cc1 (stereo unspecified),6.7,-0.3,23.1*,0.3,-4.3,
COc1cccc(-n2c(/C=C/c3ccc(O)c(O)c3)nc3ccccc3c2=O)c1,57.9*,-3.5,2.5,21.0,14.1,HTRA1 conf=46.8*
COc1ccccc1N1C(=O)NC(=O)/C(=C/c2ccc([N+](=O)[O-])s2)C1=O,x,0.4,26.7*,-12.6,-22.1,
COc1cc(C)cc2oc(=O)c(CC(=O)N3C[C@H]4C[C@@H](C3)c3cccc(=O)n3C4)c(C)c12,-1.7,1.6,-1.1,5.4,-8.0,
O=C1NC(=S)N(c2ccccc2)C(=O)C1C(c1ccncc1)C1C(=O)NC(=S)N(c2ccccc2)C1=O (stereo unspecified),1.0,-5.7,28.2*,-1.8,-1.1,
CC[C@H]1CN2CCC1C[C@H]2[C@H](O)c1ccnc2ccc(OC)cc12 (stereo partly specified),5.9,2.3,-0.6,-5.0,11.2,
CN(C)c1ccc(/C=C/C=C/c2sc3ccccc3[n+]2C)cc1,-10.9,-35.9,-0.4,-51.7,-20.0,
Cc1ccc(OCCOc2cccc(C=C3C(=O)NC(=O)NC3=O)c2)cc1,-36.3,-1.1,22.2*,-11.5,-12.7,
COc1ccc(C(=O)NC(=S)N2C[C@H]3C[C@H](C2)c2cccc(=O)n2C3)cc1OC,-0.3,-0.1,-1.7,4.9,6.9,
Oc1ccc(/C=N/NP(=S)(c2ccccc2)c2ccccc2)cc1O,57.8*,-8.8,1.1,23.5,-1.9,HTRA1 conf=61.9*
Oc1ccc(/C=N/NP(=S)(c2ccccc2)c2ccccc2)c(O)c1O,74.7*,-0.6,12.5,27.6,5.9,HTRA1 conf=85.0*
CNCCc1ccc(O)c(O)c1,6.2,5.4,21.4*,24.0,-1.1,
COc1ccccc1NC(=O)c1cn(CCC#N)nc1-c1cccc(Cl)c1,-11.0,4.7,-7.8,-2.3,-3.9,
CCCOc1ccc(C(=O)NC(=S)N2C[C@H]3C[C@H](C2)c2cccc(=O)n2C3)cc1,-4.9,0.1,24.6*,-2.9,-5.3,
O=C(COC(=O)Cc1ccccc1)NC12CC3CC(CC(C3)C1)C2,-3.8,-4.3,3.1,1.6,-5.0,
CCC12CCN(CC3(O)CC3)C(Cc3ccc(O)cc31)C2(C)C (stereo unspecified),x,0.4,0.0,1.8,0.4,
CC(C)NC1C2CCC(CC2)C1(O)c1ccc(Cl)c(Cl)c1 (stereo unspecified),-6.2,-2.8,5.6,3.5,2.6,
O=C(O)c1cccc2c1NC(C(=O)O)C1CC(Sc3ccccc3[N+](=O)[O-])C(Cl)C21 (stereo unspecified),92.8*,61.3*,80.8*,82.2*,37.4*,HTRA1 conf=59.6*
